Test results: ChEMBL document CHEMBL1629465, “Efficient synthesis of novel 1,2,4-triazole fused acyclic and 21-28 membered macrocyclic and/or lariat macrocyclic oxaazathia crown compounds with potential antimicrobial activity” (2010)

Assays:
Format in all cases: functional
Conditions in all cases: read-out: DIZ
Bacillus subtilis [1] = test: Antimicrobial activity against Bacillus subtilis RCMB 101001 at 5 mg/ml by agar diffusion technique
In short: (§1)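 Agar well diffusion. Test compounds and reference standard drugs were diluted to 5.0, 2.5 and 1.0 mg/mL and applied to 0.6 cm wells. Inhibition zone beyond the control was scored as 0 (no inhibition), + (0.1–0.5 cm), ++ (0.6–1.0 cm) or +++ (1.0–1.5 cm).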

Escherichia coli [2] = test: Antimicrobial activity against Escherichia coli RCMB 103001 at 1 mg/ml by agar diffusion technique; in short: as §1
Candida albicans [3] = test: Antimicrobial activity against Candida albicans RCMB 005003 at 2.5 mg/ml by agar diffusion technique; in short: as §1
Escherichia coli [4] = test: Antimicrobial activity against Escherichia coli RCMB 103001 at 2.5 mg/ml by agar diffusion technique; in short: as §1
Penicillium italicum [5] = test: Antimicrobial activity against Penicillium italicum RCMB 001018 at 2.5 mg/ml by agar diffusion technique; in short: as §1
Staphylococcus aureus [6] = test: Antimicrobial activity against Staphylococcus aureus RCMB 106001 at 5 mg/ml by agar diffusion technique; in short: as §1
Penicillium italicum [7] = test: Antimicrobial activity against Penicillium italicum RCMB 001018 at 1 mg/ml by agar diffusion technique; in short: as §1
Pseudomonas aeruginosa [8] = test: Antimicrobial activity against Pseudomonas aeruginosa RCMB 102002 at 2.5 mg/ml by agar diffusion technique; in short: as §1
[9] = system: Syncephalastrum racemosum; test: Antimicrobial activity against Syncephalastrum racemosum RCMB 016001 at 5 mg/ml by agar diffusion technique; in short: as §1
Aspergillus fumigatus [10] = test: Antimicrobial activity against Aspergillus fumigatus RCMB 002008 at 2.5 mg/ml by agar diffusion technique; in short: as §1
Staphylococcus aureus [11] = test: Antimicrobial activity against Staphylococcus aureus RCMB 106001 at 2.5 mg/ml by agar diffusion technique; in short: as §1
Bacillus subtilis [12] = test: Antimicrobial activity against Bacillus subtilis RCMB 101001 at 1 mg/ml by agar diffusion technique; in short: as §1
Escherichia coli [13] = test: Antimicrobial activity against Escherichia coli RCMB 103001 at 5 mg/ml by agar diffusion technique; in short: as §1
[14] = system: Syncephalastrum racemosum; test: Antimicrobial activity against Syncephalastrum racemosum RCMB 016001 at 1 mg/ml by agar diffusion technique; in short: as §1
Staphylococcus aureus [15] = test: Antimicrobial activity against Staphylococcus aureus RCMB 106001 at 1 mg/ml by agar diffusion technique; in short: as §1
Candida albicans [16] = test: Antimicrobial activity against Candida albicans RCMB 005003 at 5 mg/ml by agar diffusion technique; in short: as §1
Aspergillus fumigatus [17] = test: Antimicrobial activity against Aspergillus fumigatus RCMB 002008 at 5 mg/ml by agar diffusion technique; in short: as §1
Candida albicans [18] = test: Antimicrobial activity against Candida albicans RCMB 005003 at 1 mg/ml by agar diffusion technique; in short: as §1
Penicillium italicum [19] = test: Antimicrobial activity against Penicillium italicum RCMB 001018 at 5 mg/ml by agar diffusion technique; in short: as §1
Bacillus subtilis [20] = test: Antimicrobial activity against Bacillus subtilis RCMB 101001 at 2.5 mg/ml by agar diffusion technique; in short: as §1
Pseudomonas aeruginosa [21] = test: Antimicrobial activity against Pseudomonas aeruginosa RCMB 102002 at 5 mg/ml by agar diffusion technique; in short: as §1
[22] = system: Syncephalastrum racemosum; test: Antimicrobial activity against Syncephalastrum racemosum RCMB 016001 at 2.5 mg/ml by agar diffusion technique; in short: as §1
Aspergillus fumigatus [23] = test: Antimicrobial activity against Aspergillus fumigatus RCMB 002008 at 1 mg/ml by agar diffusion technique; in short: as §1
Pseudomonas aeruginosa [24] = test: Antimicrobial activity against Pseudomonas aeruginosa RCMB 102002 at 1 mg/ml by agar diffusion technique; in short: as §1

| Compound | zone of inhibition at 5000 µg/mL (Bacillus subtilis [1]) [mm] | zone of inhibition at 1000 µg/mL (Escherichia coli [2]) [mm] | zone of inhibition at 2500 µg/mL (Candida albicans [3]) [mm] | zone of inhibition at 2500 µg/mL (Escherichia coli [4]) [mm] | zone of inhibition at 2500 µg/mL (Penicillium italicum [5]) [mm] | zone of inhibition at 5000 µg/mL (Staphylococcus aureus [6]) [mm] | zone of inhibition at 1000 µg/mL (Penicillium italicum [7]) [mm] | zone of inhibition at 2500 µg/mL (Pseudomonas aeruginosa [8]) [mm] | zone of inhibition at 5000 µg/mL [9] [mm] | zone of inhibition at 2500 µg/mL (Aspergillus fumigatus [10]) [mm] | zone of inhibition at 2500 µg/mL (Staphylococcus aureus [11]) [mm] | zone of inhibition at 1000 µg/mL (Bacillus subtilis [12]) [mm] | zone of inhibition at 5000 µg/mL (Escherichia coli [13]) [mm] | zone of inhibition at 1000 µg/mL [14] [mm] | zone of inhibition at 1000 µg/mL (Staphylococcus aureus [15]) [mm] | zone of inhibition at 5000 µg/mL (Candida albicans [16]) [mm] | zone of inhibition at 5000 µg/mL (Aspergillus fumigatus [17]) [mm] | zone of inhibition at 1000 µg/mL (Candida albicans [18]) [mm] | zone of inhibition at 5000 µg/mL (Penicillium italicum [19]) [mm] | zone of inhibition at 2500 µg/mL (Bacillus subtilis [20]) [mm] | further results |
| --- | --- | --- | --- | --- | --- | --- | --- | --- | --- | --- | --- | --- | --- | --- | --- | --- | --- | --- | --- | --- | --- |
| C1=N\n2c(nnc2-c2cccnc2)SCCCCSc2nnc(-c3cccnc3)n2/N=C\c2ccccc2OCCOCCOCCOc2ccccc2/1 | 0 | 0 | 0 | 1 | 0 | 1 | 0 | 1 | 1 | 0 | 0 | 0 | 1 | 0 | 0 | 0 | 0 | 0 | 0 | 0 | zone of inhibition at 5000 µg/mL (Pseudomonas aeruginosa [21]): 1 mm; zone of inhibition at 2500 µg/mL [22]: 0 mm; zone of inhibition at 1000 µg/mL (Aspergillus fumigatus [23]): 0 mm; zone of inhibition at 1000 µg/mL (Pseudomonas aeruginosa [24]): 0 mm |
| Oc1ccccc1/C=N\n1c(SCCSc2nnc(-c3cccnc3)n2/N=C\c2ccccc2O)nnc1-c1cccnc1 | 1 | 0 | 0 | 0 | 0 | 0 | 0 | 0 | 1 | 0 | 0 | 0 | 0 | 0 | 0 | 0 | 0 | 0 | 1 | 0 | zone of inhibition at 5000 µg/mL (Pseudomonas aeruginosa [21]): 0 mm; zone of inhibition at 2500 µg/mL [22]: 1 mm; zone of inhibition at 1000 µg/mL (Aspergillus fumigatus [23]): 0 mm; zone of inhibition at 1000 µg/mL (Pseudomonas aeruginosa [24]): 0 mm |
| Nn1c(SCCCCSc2nnc(-c3cccnc3)n2N)nnc1-c1cccnc1 | 1 | 0 | 0 | 0 | 0 | 1 | 0 | 0 | 1 | 0 | 1 | 0 | 0 | 1 | 0 | 0 | 0 | 0 | 0 | 1 | zone of inhibition at 5000 µg/mL (Pseudomonas aeruginosa [21]): 0 mm; zone of inhibition at 2500 µg/mL [22]: 1 mm; zone of inhibition at 1000 µg/mL (Aspergillus fumigatus [23]): 0 mm; zone of inhibition at 1000 µg/mL (Pseudomonas aeruginosa [24]): 0 mm |
| S=c1[nH]nc(-c2cccnc2)n1/N=C\c1ccccc1OCCOCCOc1ccccc1/C=N\n1c(-c2cccnc2)n[nH]c1=S | 1 | 0 | 0 | 0 | 1 | 0 | 1 | 0 | 1 | 1 | 0 | 1 | 0 | 0 | 0 | 0 | 1 | 0 | 1 | 1 | zone of inhibition at 5000 µg/mL (Pseudomonas aeruginosa [21]): 0 mm; zone of inhibition at 2500 µg/mL [22]: 0 mm; zone of inhibition at 1000 µg/mL (Aspergillus fumigatus [23]): 0 mm; zone of inhibition at 1000 µg/mL (Pseudomonas aeruginosa [24]): 0 mm |
